The subject of data set [1] is HaCaT. The data set can be described thus: Antihyperproliferative activity against human HaCaT cells after 48 hrs by MTT assay. Format: functional, cell-based. An outline of the steps:
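HaCaT keratinocytes (mycoplasma-negative) exposed to compounds for 48 h, then MTT added (5 mg/mL stock in PBS) for 2 h at 37 °C. Formazan dissolved in DMSO and read at 570 nm, with 630 nm background. Inhibition = (1 − test/control) × 100, from test means (N = 3) against controls (N = 6-8). IC50 by nonlinear regression.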

Data set [2] concerns the target T1, NADPH--cytochrome P450 reductase (Homo sapiens, UniProt P16435).
T1 sequence (P16435 whole entry): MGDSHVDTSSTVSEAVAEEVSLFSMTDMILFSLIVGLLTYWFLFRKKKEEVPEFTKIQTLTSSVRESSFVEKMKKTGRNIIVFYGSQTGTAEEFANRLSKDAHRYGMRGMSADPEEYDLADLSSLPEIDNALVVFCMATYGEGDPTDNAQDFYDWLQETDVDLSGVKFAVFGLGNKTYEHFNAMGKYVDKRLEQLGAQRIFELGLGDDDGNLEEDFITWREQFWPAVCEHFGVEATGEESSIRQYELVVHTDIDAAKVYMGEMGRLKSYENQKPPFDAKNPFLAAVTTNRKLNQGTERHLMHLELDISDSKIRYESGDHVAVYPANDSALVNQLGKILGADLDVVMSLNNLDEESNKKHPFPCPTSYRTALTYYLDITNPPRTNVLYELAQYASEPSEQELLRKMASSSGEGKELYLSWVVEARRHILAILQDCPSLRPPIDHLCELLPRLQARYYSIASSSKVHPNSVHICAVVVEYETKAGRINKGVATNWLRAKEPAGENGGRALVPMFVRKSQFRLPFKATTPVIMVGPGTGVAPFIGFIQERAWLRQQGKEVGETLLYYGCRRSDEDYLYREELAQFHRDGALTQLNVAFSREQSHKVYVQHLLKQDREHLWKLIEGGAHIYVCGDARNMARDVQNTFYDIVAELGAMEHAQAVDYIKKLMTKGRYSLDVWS
The data set can be described thus: Induction of recombinant human CPR-mediated superoxide generation assessed as one-electron reduction of compound by measuring SOD-inhibitable reduction of succinoylated cytochrome c per 2 mU enzyme at […] by spectrophotometric analysis (reference value: 0.2 +/- 0.1 micromol/L/min).

For data set [3], the system named is HaCaT. The data set can be described thus: Induction of apoptosis in human HaCaT cells at 5 umol/L preincubated with 5 umol/L NQO-1 inhibitor dicoumarol for 25 mins followed by compound treatment measured after 18 hrs by 7-AAD staining based flow cytometry (reference value: 4.3 +/- 2.6%). On the set-up: scale not given: the % may be the effect or the level left. Format: functional.

Data set [4] deals with HaCaT. The data set can be described thus: Induction of apoptosis in human HaCaT cells at 5 umol/L after 18 hrs by 7-AAD staining based flow cytometry (reference value: 3 +/- 1%). Format: functional. In general terms: Flow cytometry measures light scatter and fluorescence of single cells or particles in a stream.
Data set [5] deals with HaCaT. The data set can be described thus: Induction of superoxide generation in human HaCaT cells assessed as 2-OH-E+ oxidized product formation by measuring mean fluorescence intensity at 50 umol/L after 30 mins by flow cytometry (reference value: 7.1 +/- 5.2). Format: functional.
Data set [6] deals with NAD(P)H dehydrogenase [quinone] 1 (Homo sapiens) (UniProt P15559). The data set can be described thus: Induction of recombinant human NQO-1-mediated superoxide generation assessed as two-electron reduction of compound by measuring SOD-inhibitable reduction of cytochrome c per unit enzyme at […] by spectrophotometric analysis (reference value: 0.2 +/- 0.1 micromol/L/min).
NAD(P)H dehydrogenase [quinone] 1 (Homo sapiens), sequence (P15559 whole entry): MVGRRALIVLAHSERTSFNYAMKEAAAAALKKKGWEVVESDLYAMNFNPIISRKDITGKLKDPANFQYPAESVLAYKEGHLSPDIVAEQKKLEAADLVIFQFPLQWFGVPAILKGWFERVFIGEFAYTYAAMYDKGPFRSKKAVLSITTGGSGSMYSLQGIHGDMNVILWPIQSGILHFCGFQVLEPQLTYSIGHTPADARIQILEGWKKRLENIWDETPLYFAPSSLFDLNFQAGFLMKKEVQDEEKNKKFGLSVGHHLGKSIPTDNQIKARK

Data set [7] concerns HaCaT. The data set can be described thus: Induction of superoxide generation in human HaCaT cells assessed as 2-OH-E+ oxidized product formation by measuring mean fluorescence intensity at 5 umol/L preincubated with 5 umol/L NQO-1 inhibitor dicoumarol for 25 mins followed by compound treatment measured after 18 hrs by flow cytometry (reference value: 407.59 +/- 68.7). Format: functional. A digest of the protocol:
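HaCaT cells were cultured as for the chronic assay and preincubated 25 min with dicoumarol (5 µmol/L) before test compound was added. DHE was loaded for 30 min in the dark, then cells were trypsinized. 2-OH-E+ fluorescence was read by flow cytometry in FL2 (550–600 nm) on 10 000 live cells, dead cells gated out, as MFI against DMSO control. Triplicate.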

In data set [8] the test system is HaCaT. The data set can be described thus: Induction of superoxide generation in human HaCaT cells assessed as 2-OH-E+ oxidized product formation by measuring mean fluorescence intensity at 5 umol/L after 18 hrs by flow cytometry (reference value: 367.5 +/- 80.1). Format: functional. A digest of the protocol:
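HaCaT keratinocytes grown in DMEM with 10% FBS and penicillin/streptomycin for 24 h at 37 °C, then exposed to test compound (5 µM, 0.1% DMSO final) for 18 h. DHE was added and loaded for 30 min, with shaking for the first 5 min, in the dark. Cells were trypsinized and read by flow cytometry (488 nm excitation, FL2 550–600 nm), 10 000 live cells, dead cells gated out. Read-out is MFI versus DMSO control; triplicate.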

Where only a bound is given, the exact number is not on record here.

These results are taken from ChEMBL document CHEMBL4020720, “Oxadiazole-substituted naphtho[2,3-b]thiophene-4,9-diones as potent inhibitors of keratinocyte hyperproliferation. Structure-activity relationships of the tricyclic quinone skeleton and the oxadiazole substituent” (Eur J Med Chem, 2017).

With `CCc1noc(-c2ccc(C(=O)c3ccccc3)s2)n1`, in data set [1], the IC50 (commonly the concentration needed to halve the response being measured) was more than 30 µM.
Still for that read-out and setting: the figure for `CCc1noc(-c2ccc3c(=O)c4ccccc4oc3c2)n1` is more than 30 µM.
`COC(=O)c1cc2c(s1)C(=O)c1ccccc1C2=O` registered an IC50 in data set [1] of 0.71 µM.
In turn, `CCc1noc(-c2cc3c(s2)Cc2ccccc2C3=O)n1` came in with an IC50 in data set [1] of 7.3 µM.
`COc1ccc(C(=O)Nc2cc3c(s2)C(=O)c2ccccc2C3=O)cc1` returned an IC50 in data set [1] of 1.1 µM.
In turn, `N#Cc1cc2c(s1)C(=O)c1ccccc1C2=O` showed an IC50 in data set [1] of 0.46 µM.
`O=C1c2ccccc2C(=O)c2sc(-c3nncs3)cc21` displayed an IC50 in data set [1] of 0.3 µM.
As to `O=C1c2ccccc2C(=O)c2sc(-c3nnco3)cc21`, the IC50 in data set [1] came out at 0.22 µM.
`CN/N=C/c1cc2c(s1)C(=O)c1ccccc1C2=O` registered an IC50 in data set [1] of more than 30 µM.
As for `CCc1nc(-c2cc3c(s2)C(=O)c2ccccc2C3=O)no1`, the IC50 in data set [1] was 0.58 µM.
The compound `CCc1noc(-c2cc(C(C)=O)cs2)n1` showed an IC50 in data set [1] of more than 30 µM.
Take `CCC(=O)Nc1cc2c(s1)C(=O)c1ccccc1C2=O`: half-maximal inhibition in data set [1] (IC50) was put at 9.6 µM.
Same read-out and setting: the figure for `CCc1noc(-c2ccc3c(c2)C(=O)c2ccccc2C3=O)n1` is more than 30 µM.
Consider `O=C(O)c1cc2c(s1)C(=O)c1ccccc1C2=O`, for which the IC50 in data set [1] is more than 30 µM.
Same read-out and setting: then `CCc1noc(-c2cc3c(OC)c4ccccc4c(OC)c3s2)n1`, with 6.7 µM.
With `CCc1noc(-c2cccs2)n1`, the IC50 in data set [1] was more than 30 µM.
The compound `CCc1noc(-c2cc3ccccc3s2)n1` had an IC50 in data set [1] of more than 30 µM.
In the case of `Cc1cc2c(s1)C(=O)c1ccccc1C2=O`, the Activity was determined as 1.1 µmol/L/min in data set [2], 4.3% in data set [3], 4.3% in data set [4] and 0.3 µmol/L/min in data set [6]. The same compound showed an IC50 in data set [1] of 5.2 µM. Further, the Flu intensity in data set [5] is given as 11.5; in data set [7] it was 633.5; in data set [8], 517.
`CCc1noc(-c2cc3oc4ccccc4c(=O)c3s2)n1`: the 50% inhibitory concentration (IC50) in data set [1] was more than 30 µM.
The compound `O=Cc1cc2c(s1)C(=O)c1ccccc1C2=O` showed an IC50 in data set [1] of 1.2 µM.
The same measure, in the same setting: the figure for `CCc1noc(C2=CC(=O)c3ccccc3C2=O)n1` is more than 30 µM; for `CCc1nnc(-c2cc3c(s2)C(=O)c2ccccc2C3=O)s1` it is more than 15 µM.
`CCc1noc(-c2cc3c(s2)C(=O)c2ccccc2C3=O)n1`: the Activity came out at 0.9 µmol/L/min in data set [2], 6.9% in data set [3], 39.3% in data set [4] and 0.5 µmol/L/min in data set [6]. This compound returned an IC50 in data set [1] of 0.36 µM. For the same compound, the Flu intensity in data set [5] amounted to 25.2; in data set [7], 558.7; in data set [8], 930.1.
As for `O=C1c2ccccc2C(=O)c2sc([N+](=O)[O-])cc21`, the Activity in data set [2] worked out at 2 µmol/L/min; in data set [3], 3.4%; in data set [4], 5.6%; in data set [6], 4.6 µmol/L/min. Also, the IC50 in data set [1] came to 1.8 µM. The Flu intensity in data set [5] was determined as 138; in data set [7], 1022; in data set [8] it was 973.8.
As for `CCc1noc(-c2ccc3ccccc3c2)n1`, the IC50 in data set [1] is more than 30 µM.
Compound `CCCC(=O)Nc1cc2c(s1)C(=O)c1ccccc1C2=O` came in with an IC50 in data set [1] of 5.7 µM.
As for `Nc1cc2c(s1)C(=O)c1ccccc1C2=O`, the Activity amounted to 1.1 µmol/L/min in data set [2], 3.2% in data set [3], 5.6% in data set [4] and 0.8 µmol/L/min in data set [6]. For the same compound, the IC50 in data set [1] was more than 30 µM. Also, the Flu intensity in data set [5] turned out to be 76.7; in data set [7], 502.3; in data set [8], 518.
For the compound `CCc1noc(-c2ccc(C(C)=O)cc2)n1`, in data set [1], the concentration for half-maximal inhibition (IC50) was more than 30 µM.
On the same count and under the same terms, then `CCc1noc(-c2ccc3sc4ccccc4c(=O)c3c2)n1`, with more than 30 µM; and `CC(C)C(=O)Nc1cc2c(s1)C(=O)c1ccccc1C2=O`, with 3.3 µM.
On to `CC1=CC(=O)c2ccccc2C1=O` [MENADIONE], for which the Activity was 2.1 µmol/L/min in data set [2], 3.1% in data set [3], 4.8% in data set [4] and 1 µmol/L/min in data set [6]. The Flu intensity amounted to 44 in data set [5], 457.2 in data set [7] and 431.9 in data set [8].
`CC(=O)c1cc2c(s1)C(=O)c1ccccc1C2=O`: the Activity in data set [2] was determined as 1.2 µmol/L/min; in data set [3] it was 3.7%; in data set [4], 4.2%; in data set [6], 0.8 µmol/L/min. Further, the Flu intensity turned out to be 19.2 in data set [5], 434.5 in data set [7] and 500 in data set [8].
`O=C1c2ccccc2C(=O)c2sc(/C=N/Nc3ccccc3)cc21` returned an IC50 in data set [1] of more than 30 µM.
`CCc1noc(-c2ccccc2)n1`: in data set [1], the half-inhibitory concentration (IC50) is more than 30 µM.
Still for that read-out and setting: then `CCc1noc(-c2cc3c(s2)C(=O)C=CC3=O)n1`, with 11 µM.
In the case of `CCc1noc(-c2cc3c(OC)c4ccccc4cc3s2)n1`, the IC50 in data set [1] is more than 30 µM.
On the same count and under the same terms, the figure for `O=C1c2ccccc2C(=O)c2sc(-c3nnc(-c4ccccc4)o3)cc21` is more than 30 µM; for `CCc1noc(C=C2c3ccccc3C(=O)c3ccccc32)n1` it is 6.5 µM; for `Cc1nnc(-c2cc3c(s2)C(=O)c2ccccc2C3=O)o1` it is 0.08 µM.
Regarding `O=C1c2ccccc2C(=O)c2sccc21` [THIOPHENONAPHTHOQUINONE], the Activity in data set [2] was found to be 1.2 µmol/L/min; in data set [3], 7.4%; in data set [4] it was 4%; in data set [6], 1.2 µmol/L/min. Also, the figures for the Flu intensity in data set [5], in data set [7] and in data set [8] were 10.5, 583.3 and 552.7, respectively.
`CCc1noc(-c2cc3c(OC)ccc(OC)c3s2)n1`: in data set [1], the IC50 is more than 30 µM.
In data set [1], `CCc1noc(-c2cc3cc4ccccc4cc3s2)n1` came in with an IC50 of more than 30 µM.
Still for that read-out and setting: the figure for `CCCCc1nnc(-c2cc3c(s2)C(=O)c2ccccc2C3=O)o1` is 1.9 µM; for `O=C(/C=C/c1cc2c(s1)C(=O)c1ccccc1C2=O)c1ccccc1` it is more than 30 µM; for `O=C(Nc1cc2c(s1)C(=O)c1ccccc1C2=O)c1ccccc1` it is 2.3 µM.
Turning to `CCc1nc(-c2ccc3c(c2)C(=O)c2ccccc2C3=O)no1`, in data set [1], the IC50 is more than 30 µM.
Same read-out and setting: then `O=C1c2ccccc2C(=O)c2sc(-c3nnn[nH]3)cc21`, with more than 30 µM; and `O=C1c2ccccc2C(=O)c2c([N+](=O)[O-])csc21`, with 1.1 µM; and `CCc1noc(-c2ccc3c(c2)C(=O)C=CC3=O)n1`, with 14 µM.
In the case of `NNC(=O)c1cc2c(s1)C(=O)c1ccccc1C2=O`, half-maximal inhibition in data set [1] (IC50) was put at 1.7 µM.
`CCc1nnc(-c2cc3c(s2)C(=O)c2ccccc2C3=O)o1` showed an IC50 in data set [1] of 0.15 µM.
Turning to `Cc1nnc(-c2cc3c(s2)C(=O)c2ccccc2C3=O)s1`, half-maximal inhibition in data set [1] (IC50) required 3.7 µM.
Still for that read-out and setting: the figure for `CC(=O)/C=C/c1cc2c(s1)C(=O)c1ccccc1C2=O` is more than 30 µM.
